Holding throughout (format): cell-based
The target of assay [1] is T1, GABA-A receptor; alpha-5/beta-3/gamma-2 (Homo sapiens, UniProt P18507+P28472+P31644).
T1 sequence (P18507 whole entry): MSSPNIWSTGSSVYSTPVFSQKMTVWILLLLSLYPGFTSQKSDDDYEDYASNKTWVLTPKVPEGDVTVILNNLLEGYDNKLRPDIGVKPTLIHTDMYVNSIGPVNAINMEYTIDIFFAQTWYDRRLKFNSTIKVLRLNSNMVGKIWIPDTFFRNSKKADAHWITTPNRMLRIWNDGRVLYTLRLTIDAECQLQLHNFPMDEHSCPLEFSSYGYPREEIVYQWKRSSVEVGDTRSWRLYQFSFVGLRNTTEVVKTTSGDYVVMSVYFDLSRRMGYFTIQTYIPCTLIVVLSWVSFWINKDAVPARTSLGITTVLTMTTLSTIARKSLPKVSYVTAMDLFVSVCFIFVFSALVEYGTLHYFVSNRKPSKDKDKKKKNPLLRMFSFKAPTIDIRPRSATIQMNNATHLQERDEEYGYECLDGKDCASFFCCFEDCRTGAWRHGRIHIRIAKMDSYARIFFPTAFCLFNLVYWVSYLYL
T1 sequence (P28472 whole entry): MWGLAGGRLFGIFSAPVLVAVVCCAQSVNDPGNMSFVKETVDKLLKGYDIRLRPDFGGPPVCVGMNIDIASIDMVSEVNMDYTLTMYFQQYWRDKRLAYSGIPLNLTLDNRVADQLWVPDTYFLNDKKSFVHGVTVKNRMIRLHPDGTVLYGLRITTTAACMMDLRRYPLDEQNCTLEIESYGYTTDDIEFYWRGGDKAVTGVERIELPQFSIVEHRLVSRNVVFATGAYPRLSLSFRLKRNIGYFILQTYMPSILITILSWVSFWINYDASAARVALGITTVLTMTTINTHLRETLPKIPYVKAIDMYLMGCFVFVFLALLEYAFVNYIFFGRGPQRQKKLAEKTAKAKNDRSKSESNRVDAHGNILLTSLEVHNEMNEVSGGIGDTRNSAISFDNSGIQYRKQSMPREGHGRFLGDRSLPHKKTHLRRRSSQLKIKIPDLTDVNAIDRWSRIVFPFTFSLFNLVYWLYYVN
T1 sequence (P31644 whole entry): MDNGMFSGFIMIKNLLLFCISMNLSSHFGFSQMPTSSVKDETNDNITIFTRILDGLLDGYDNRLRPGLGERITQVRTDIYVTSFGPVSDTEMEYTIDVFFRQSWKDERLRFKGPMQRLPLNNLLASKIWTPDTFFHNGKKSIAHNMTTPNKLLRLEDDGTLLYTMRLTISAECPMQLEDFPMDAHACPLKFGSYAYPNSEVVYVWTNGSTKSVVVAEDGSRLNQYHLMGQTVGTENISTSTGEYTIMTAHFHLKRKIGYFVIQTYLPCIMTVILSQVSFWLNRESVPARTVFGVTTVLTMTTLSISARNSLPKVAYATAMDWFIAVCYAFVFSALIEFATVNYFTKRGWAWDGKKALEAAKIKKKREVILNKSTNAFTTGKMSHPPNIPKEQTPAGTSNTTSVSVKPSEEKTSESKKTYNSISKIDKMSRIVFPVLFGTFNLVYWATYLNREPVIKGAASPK
Nature of the assay: Inhibition of [3H]Ro-151788 binding to recombinant human gamma-aminobutyric-acid A receptor alpha-5-beta-3-gamma-2 subtype expressed in L (tk-) cells.

The target in assay [2] is T2, GABA-A receptor; alpha-1/beta-3/gamma-2 (Homo sapiens, UniProt P14867+P18507+P28472).
T2 sequence (P14867 whole entry): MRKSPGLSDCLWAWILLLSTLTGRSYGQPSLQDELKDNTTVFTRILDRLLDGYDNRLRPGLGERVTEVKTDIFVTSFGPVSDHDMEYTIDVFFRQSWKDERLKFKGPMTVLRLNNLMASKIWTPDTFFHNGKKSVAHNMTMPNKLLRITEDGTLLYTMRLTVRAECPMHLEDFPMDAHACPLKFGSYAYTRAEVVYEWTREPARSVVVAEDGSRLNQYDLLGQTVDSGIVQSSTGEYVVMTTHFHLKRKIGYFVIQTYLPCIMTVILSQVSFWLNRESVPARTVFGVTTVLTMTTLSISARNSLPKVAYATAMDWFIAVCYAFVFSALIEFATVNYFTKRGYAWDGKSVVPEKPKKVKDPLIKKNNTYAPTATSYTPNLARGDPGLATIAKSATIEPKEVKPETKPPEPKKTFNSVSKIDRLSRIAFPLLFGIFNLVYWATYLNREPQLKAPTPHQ
T2 sequence (P18507 whole entry): T1 sequence (P18507 whole entry)
T2 sequence (P28472 whole entry): T1 sequence (P28472 whole entry)
The assay can be described thus: Inhibition of [3H]Ro-151788 binding to recombinant human gamma-aminobutyric-acid A receptor alpha-1-beta-3-gamma-2 subtype expressed in L (tk-) cells.

Assay [3] deals with GABA-A receptor; alpha-5/beta-3/gamma-2 (Homo sapiens) (UniProt P18507+P28472+P31644). Nature of the assay: Efficacy was measured as modulation of the current in response to GABA at hGABA alpha-5-beta-3-gamma-2 receptor expressed in Xenopus oocytes. Conditions: Oocyte. An outline of the steps:
(§1)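 Two-electrode voltage clamp on Xenopus oocytes expressing each receptor combination. […] Value is percent increase or decrease of the EC20 GABA current.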

The target of assay [4] is GABA-A receptor; alpha-1/beta-3/gamma-2 (Homo sapiens) (UniProt P14867+P18507+P28472). Nature of the assay: Efficacy was measured as modulation of the current in response to GABA at hGABA alpha-1-beta-3-gamma-2 receptor expressed in Xenopus oocytes. The following applies: Oocyte. The procedure, abridged: as §1
Assay [5] addresses GABA-A receptor; alpha-3/beta-3/gamma-2 (Homo sapiens) (UniProt P18507+P28472+P34903). The assay can be described thus: Efficacy was measured as modulation of the current in response to GABA at hGABA alpha-3-beta-3-gamma-2 receptor expressed in Xenopus oocytes. Conditions: Oocyte. An outline of the steps:
as §1

Assay [6] addresses T3, GABA-A receptor; alpha-2/beta-3/gamma-2 (Homo sapiens, UniProt P18507+P28472+P47869).
T3 sequence (P18507 whole entry): T1 sequence (P18507 whole entry)
T3 sequence (P28472 whole entry): T1 sequence (P28472 whole entry)
T3 sequence (P47869 whole entry): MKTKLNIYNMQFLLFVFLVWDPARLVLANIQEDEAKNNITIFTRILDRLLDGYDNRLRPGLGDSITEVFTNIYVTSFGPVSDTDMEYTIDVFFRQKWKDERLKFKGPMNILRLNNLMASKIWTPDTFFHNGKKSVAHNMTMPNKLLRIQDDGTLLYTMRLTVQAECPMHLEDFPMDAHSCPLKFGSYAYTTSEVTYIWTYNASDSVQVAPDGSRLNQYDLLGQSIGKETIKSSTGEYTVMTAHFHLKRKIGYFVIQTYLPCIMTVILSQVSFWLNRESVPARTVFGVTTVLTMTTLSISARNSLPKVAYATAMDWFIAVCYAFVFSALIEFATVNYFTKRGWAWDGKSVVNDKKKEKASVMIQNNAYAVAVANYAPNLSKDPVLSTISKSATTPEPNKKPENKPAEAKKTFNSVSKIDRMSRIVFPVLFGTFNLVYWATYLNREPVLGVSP
The assay can be described thus: Inhibition of [3H]Ro-151788 binding to recombinant human gamma-aminobutyric acid A receptor alpha-2-beta-3-gamma-2 subtype expressed in L (tk-) cells.

Assay [7] addresses T4, GABA-A receptor; alpha-3/beta-3/gamma-2 (Homo sapiens, UniProt P18507+P28472+P34903).
T4 sequence (P18507 whole entry): T1 sequence (P18507 whole entry)
T4 sequence (P28472 whole entry): T1 sequence (P28472 whole entry)
T4 sequence (P34903 whole entry): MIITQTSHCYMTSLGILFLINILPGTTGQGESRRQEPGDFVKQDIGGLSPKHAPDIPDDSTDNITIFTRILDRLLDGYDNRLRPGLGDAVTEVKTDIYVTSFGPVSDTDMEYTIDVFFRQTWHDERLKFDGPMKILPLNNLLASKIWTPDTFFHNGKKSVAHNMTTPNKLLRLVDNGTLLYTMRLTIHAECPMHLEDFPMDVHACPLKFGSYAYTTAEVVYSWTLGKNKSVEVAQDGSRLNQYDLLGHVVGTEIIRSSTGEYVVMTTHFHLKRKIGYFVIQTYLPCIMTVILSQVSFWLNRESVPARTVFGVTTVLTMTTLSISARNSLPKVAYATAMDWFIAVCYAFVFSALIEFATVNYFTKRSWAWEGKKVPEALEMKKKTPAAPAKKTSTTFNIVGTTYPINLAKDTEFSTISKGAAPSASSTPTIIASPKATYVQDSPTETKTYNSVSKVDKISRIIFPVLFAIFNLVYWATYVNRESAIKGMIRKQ
Nature of the assay: Inhibition of [3H]Ro-151788 binding to recombinant human gamma-aminobutyric-acid A receptor alpha-3-beta-3-gamma-2 subtype expressed in L (tk-) cells.

Broadly, the Ki is a dissociation constant, usually derived from enzyme kinetics or from competition with a known ligand. In the case of `c1ccc(COc2nn3c(-c4cccnc4)nnc3c3c2C2CCC3CC2)nc1`, the Ki was 2.7 nM in assay [1], 260 nM in assay [2], 54 nM in assay [6] and 38 nM in assay [7]. For the same molecule, the Efficacy in assay [3] turned out to be 31%; in assay [4] it was 36%; in assay [5], 9%.

`Cc1cc(C)n(COc2nn3c(-c4ccccc4)nnc3c3c2C2CCC3CC2)n1`: the Ki in assay [1] was found to be 0.26 nM; in assay [2], 23 nM; in assay [6], 7.5 nM; in assay [7], 2.3 nM. Moreover, the Efficacy in assay [3] amounted to 1%; in assay [4], 31%; in assay [5] it was 7%.

As to `CN(C)Cc1cccc(COc2nn3c(-c4ccccc4)nnc3c3c2C2CCC3CC2)c1`, the Ki in assay [1] is 4.5 nM; in assay [2], 190 nM; in assay [6], 64 nM; in assay [7], 24 nM. In addition, the results for the Efficacy in assay [3] and in assay [5] were -25% and -16%, respectively.

`c1ccc(-c2nnc3c4c(c(OCc5ccccn5)nn23)C2CCC4CC2)cc1`: the Ki stood at 1.2 nM in assay [1], 71 nM in assay [2], 26 nM in assay [6] and 13 nM in assay [7]. Besides, the Efficacy in assay [3] was 18%.

For `N#Cc1cccc(COc2nn3c(-c4ccccc4)nnc3c3c2C2CCC3CC2)c1`, the Ki in assay [1] is 7.8 nM; in assay [2], greater than 1000 nM; in assay [6], 180 nM; in assay [7] it was 66 nM. Also, the values for the Efficacy in assay [3], in assay [4] and in assay [5] were 23%, 23% and 38%, respectively.

On to `c1ccc(-c2nnc3c4c(c(OCc5ncccc5OCC5CC5)nn23)C2CCC4CC2)cc1`, for which the Ki in assay [1] amounted to 0.75 nM; in assay [2], 6.9 nM; in assay [6] it was 5.6 nM; in assay [7] it was 2.3 nM. The Efficacy in assay [3] came out at 50%; in assay [4] it was 175%; in assay [5], 139%.

For the molecule `CCn1ccnc1COc1nn2c(-c3ccccc3)nnc2c2c1C1CCC2CC1`, the Ki in assay [1] came to 0.29 nM; in assay [2] it was 3.3 nM; in assay [6], 2.3 nM; in assay [7], 1 nM. In addition, the results for the Efficacy in assay [4] and in assay [5] were 26% and 23%, respectively.

For `c1ccc(-c2nnc3c4c(c(OCc5ccncc5)nn23)C2CCC4CC2)cc1`, the Ki in assay [1] came to 4.7 nM; in assay [2] it was 140 nM; in assay [6] it was 82 nM; in assay [7] it was 13 nM. The values for the Efficacy in assay [4] and in assay [5] were 38% and 17%, respectively.

Take `c1ccc(-c2nnc3c4c(c(OCc5nccc6ccccc56)nn23)C2CCC4CC2)cc1`: the Ki stood at 0.69 nM in assay [1], 29 nM in assay [2], 7.5 nM in assay [6] and 4.5 nM in assay [7]. The Efficacy in assay [4] turned out to be 45%; in assay [5], 14%.

For the molecule `c1ccc(-c2nnc3c4c(c(OCn5cccn5)nn23)C2CCC4CC2)cc1`, the Ki in assay [1] was found to be 2.7 nM; in assay [2] it was 130 nM; in assay [6], 43 nM; in assay [7] it was 19 nM. Moreover, the Efficacy amounted to 76% in assay [4] and 0% in assay [5].

In the case of `CCCc1cccnc1COc1nn2c(-c3ccccc3)nnc2c2c1C1CCC2CC1`, the inhibition constant (Ki) in assay [1] amounted to 3.1 nM; in assay [2] it was 3.5 nM; in assay [6] it was 9.9 nM; in assay [7] it was 2.4 nM. The results for the Efficacy in assay [4] and in assay [5] were 62% and 52%, respectively.

In the case of `c1ccc(-c2nnc3c4c(c(OCc5cscn5)nn23)C2CCC4CC2)cc1`, the Ki in assay [1] came to 1.2 nM; in assay [2], 68 nM; in assay [6], 21 nM; in assay [7], 10 nM. Also, the Efficacy in assay [4] and in assay [5] was 33% each time.

As to `Cn1ccnc1COc1nn2c(-c3ccccc3)nnc2c2c1C1CCC2CC1`, the Ki in assay [1] came to 0.45 nM; in assay [2] it was 19 nM; in assay [6] it was 7.1 nM; in assay [7] it was 4.3 nM. The Efficacy in assay [4] and in assay [5] was 24% throughout.

`CCOc1cccnc1COc1nn2c(-c3ccccc3)nnc2c2c1C1CCC2CC1`: the Ki in assay [1] was found to be 0.36 nM; in assay [2] it was 3.9 nM; in assay [6], 2.8 nM; in assay [7], 1.1 nM. The Efficacy in assay [4] stood at 66%; in assay [5], 46%.

Turning to `c1ccc(Cn2ccnc2COc2nn3c(-c4ccccc4)nnc3c3c2C2CCC3CC2)cc1`, the inhibition constant (Ki) in assay [1] came out at 0.21 nM; in assay [2], 0.81 nM; in assay [6], 1.7 nM; in assay [7], 2 nM. The Efficacy worked out at 73% in assay [4] and 100% in assay [5].
